From ChEMBL document CHEMBL4261545, “Extraction of antioxidant and antiproliferative ingredients from fruits of Rubus chingii Hu by active tracking guidance” (Medchemcomm, 2017) come the findings set out here.

≈ marks a conversion by molar mass, not a printed value. Calls of active or inactive are those of the source. The calls are words filed in the database; no cut-off is given here.

In assay [1] the test system is A549. In words: Cytotoxicity against human A549 cells after 24 hrs by MTT assay. It counts as functional, cell-based. The method in brief: (§1)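 Cells grown in DMEM with 10% heat-inactivated FBS, penicillin and streptomycin at 37 °C, 5% CO2. Seeded 5×10^4 cells per well and treated 24 h after seeding. Samples dissolved in DMSO and diluted in medium, final DMSO under 0.1% (v/v). After 24 h exposure, MTT (0.5 mg mL-1) was added for 4 h at 37 °C and absorbance read at 490 nm. Inhibition % = (1 − ODsample/ODcontrol)×100, run in triplicate.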

The subject of assay [2] is MCF7. The assay can be described thus: Cytotoxicity against human MCF7 cells after 24 hrs by MTT assay. In kind it is functional, cell-based. In outline:
as §1
On the technique in general: Tetrazolium dyes change colour on reduction, which living cells bring about.

Assay [3] deals with HepG2. In words: Cytotoxicity against human HepG2 cells after 24 hrs by MTT assay. It counts as functional, cell-based. In outline: as §1
The subject of assay [4] is Bel-7402. The assay can be described thus: Cytotoxicity against human Bel7402 cells after 24 hrs by MTT assay. It counts as functional, cell-based. In outline: as §1
For assay [5], the system named is HepG2. In words: Cytotoxicity against human HepG2 cells assessed as inhibition of cell proliferation at 100 ug/ml after 24 hrs by MTT assay relative to control. In kind it is functional. The method in brief:
(§2)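 Cells (from the CAS cell bank) were grown in DMEM with 10% heat-inactivated FBS, penicillin and streptomycin at 37 °C under 5% CO2. They were seeded at 5×10^4 cells/well and treated 24 h later. Samples were dissolved in DMSO and diluted in medium (final DMSO <0.1%) for 24 h. MTT (0.5 mg/mL) was added for 4 h at 37 °C and A490 read. Inhibition = (1 − OD sample/OD control)×100, in triplicate.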

The subject of assay [6] is A549. In words: Cytotoxicity against human A549 cells assessed as inhibition of cell proliferation at 100 ug/ml after 24 hrs by MTT assay relative to control. In kind it is functional. In outline:
as §2

For assay [7], the system named is Bel-7402. The assay can be described thus: Cytotoxicity against human Bel7402 cells assessed as inhibition of cell proliferation at 100 ug/ml after 24 hrs by MTT assay relative to control. The conditions noted are these: for inhibition at 100 µg/mL: Bel-7402, 24 h. It counts as functional. In outline: as §1
Assay [8] relates to MCF7. In words: Cytotoxicity against human MCF7 cells assessed as inhibition of cell proliferation at 100 ug/ml after 24 hrs by MTT assay relative to control. In kind it is functional. The method in brief:
as §2

Assay [9] deals with MCF7. The assay can be described thus: Induction of morphological changes in human MCF7 cells after 24 hrs by phase contrast microscopic method. It counts as functional, cell-based. The method in brief:
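MCF-7 cells were kept in DMEM with 10% heat-inactivated FBS at 37 °C, 5% CO2, exposed to compound for 24 h, then examined for morphological changes by phase-contrast microscopy.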

For the compound `CC[C@H](CC[C@@H](C)[C@H]1CC[C@H]2[C@@H]3CC=C4C[C@@H](O[C@@H]5O[C@H](CO)[C@@H](O)[C@H](O)[C@H]5O)CC[C@]4(C)[C@H]3CC[C@]12C)C(C)C`, the Activity entry in assay [1], in [2], in assay [3] and in assay [4] was “Dose-dependent effect” in each case.
In the case of `C[C@@]12CCC[C@@](C)(C(=O)O)[C@H]1CC[C@@]13C[C@@H](CC[C@H]12)[C@](O)(CO)C3`, the Activity entry in assay [1], in assay [2], in [3] and in assay [4] was “Dose-dependent effect” in each case.
For the compound `O=c1[nH]cc(F)c(=O)[nH]1`, the inhibition entry in [5], in assay [6], in assay [7] and in assay [8] was “Active” each time.
Consider `CC1(C)CC[C@]2(C(=O)O)CC[C@]3(C)C(=CC[C@@H]4[C@@]5(C)CC[C@H](O)C(C)(C)[C@@H]5CC[C@]43C)[C@@H]2C1` [OLEANOLIC_ACID], for which the Activity entry in [1], in [2], in assay [3] and in assay [4] was “Dose-dependent effect” in each case. Also, the inhibition – broadly, the share of the control response that was lost under treatment – at 100 µg/mL in [7] amounted to 55.2%.
Take `C[C@@H]1CC[C@]2(C(=O)O)CC[C@]3(C)C(=CC[C@@H]4[C@@]5(C)C[C@@H](O)[C@H](O)C(C)(C)[C@@H]5CC[C@]43C)[C@@H]2[C@]1(C)O` [TOMENTIC ACID]: the Activity entry in assay [1], in [2], in assay [3] and in assay [4] was “Dose-dependent effect” throughout. Also, the IC50 (in general, the concentration needed to halve the response being measured) in [1] (A549, 24 h) was determined as 62.4 µg/mL (≈ 128 µM); in assay [2] (MCF7, 24 h) it was 24.2 µg/mL (≈ 49.6 µM); in [3] (HepG2, 24 h), 40.6 µg/mL (≈ 83 µM); in assay [4] (Bel-7402, 24 h) it was 54.2 µg/mL (≈ 111 µM). For the same compound, the inhibition at 100 µg/mL is 82.8% in [5] (HepG2, 24 h); 72.4% in [6] (A549, 24 h); 80.2% in assay [7]; 91.8% in assay [8] (MCF7, 24 h). Moreover, the result in assay [9] was Active.
